Measurements published in ChEMBL document CHEMBL1149300, “Novel retinoic acid metabolism blocking agents endowed with multiple biological activities are efficient growth inhibitors of human breast and prostate cancer cells in vitro and a human breast tumor xenograft in nude mice” (J Med Chem, 2004).
Calls of active or inactive are those of the source. The rule behind the calls is not given here.

How the values were obtained:
[1] = system: LNCaP; assay: Induction of cell differentiation in human LNCaP cells after 6 days; type: functional, cell-based
Method in brief: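 LNCaP cells given 1 µM compound, alone or with 1 µM ATRA, for 6 days. Lysates (50 µg) run on 10% SDS-PAGE and Western blotted with anti-cytokeratin 8/18, β-actin as control. ECL detection; band intensity by densitometry taken as the differentiation marker.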

[2] = Inhibition of ATRA hydroxylase in Syrian golden hamster liver microsome assessed ATRA metabolism using [11.12-3H]-ATRA; type: microsomes, Mesocricetus auratus
Method in brief: (§1)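 Microsomes from male Syrian golden hamster liver, or from T47D cells pretreated with 1 µM ATRA. Incubation in 0.1 M phosphate buffer pH 7.4 with NADPH, MgCl2 and BSA, inhibitor in DMSO; 3 min preincubation at 37 °C, then [11,12-3H]-ATRA for 30 min at 37 °C under oxygen. Ethyl acetate extraction, reverse-phase HPLC with radiometric detection; percent polar metabolites; IC50 from dose-response curves.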

[3] = target: T1, Cytochrome P450 26A1 (Homo sapiens, UniProt O43174); assay: Inhibition of ATRA-induced CYP26 in human MCF7 cells assessed ATRA as metabolism using [11.12-3H]-ATRA; type: functional, cell-based
T1 sequence (O43174 whole entry): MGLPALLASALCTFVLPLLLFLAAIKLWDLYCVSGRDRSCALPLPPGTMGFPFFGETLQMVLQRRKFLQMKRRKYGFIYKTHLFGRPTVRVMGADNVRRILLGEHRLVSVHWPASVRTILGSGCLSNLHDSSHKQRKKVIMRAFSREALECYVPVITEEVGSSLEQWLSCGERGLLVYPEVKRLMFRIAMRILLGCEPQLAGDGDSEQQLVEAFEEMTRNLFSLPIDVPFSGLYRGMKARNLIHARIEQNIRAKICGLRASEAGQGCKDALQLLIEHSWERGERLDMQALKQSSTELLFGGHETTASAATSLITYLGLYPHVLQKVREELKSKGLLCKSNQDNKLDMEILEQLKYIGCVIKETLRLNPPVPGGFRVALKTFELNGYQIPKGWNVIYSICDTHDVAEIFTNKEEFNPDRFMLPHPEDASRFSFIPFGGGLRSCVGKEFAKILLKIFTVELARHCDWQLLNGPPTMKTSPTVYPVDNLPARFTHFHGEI
Method in brief: (§2)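 MCF-7 or T47D cells (1 × 10^6 per well) induced with 1 µM ATRA for 12-15 h, washed, then given inhibitor (0.0001-10 µM, ethanol stock) plus 0.001 µM [11,12-3H]-ATRA for 5 h. Media and cells extracted with ethyl acetate; metabolites measured by reverse-phase HPLC with radiometric detection; IC50 from dose-response curves.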

[4] = target: T1, Cytochrome P450 26A1; assay: Inhibition of ATRA-induced CYP26 in human T47D cells assessed as ATRA metabolism using [11.12-3H]-ATRA; type: functional, cell-based; method in brief: as §2
[5] = target: T1, Cytochrome P450 26A1; assay: Inhibition of ATRA-induced CYP26 in human T47D cell microsome assessed as ATRA metabolism using [11.12-3H]-ATRA; type: functional, microsomes; method in brief: as §1
[6] = system: MCF7; assay: Growth inhibition of human MCF7 cells after 6 days by MTT assay; type: functional, cell-based; details: MCF7, 144 h
Method in brief: (§3)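 MCF-7 (IMEM, 5% FBS) or T47D (RPMI 1640, 10% FBS) cells, 1 × 10^4 per well, adhered ~18 h, then exposed to 0.0001-10 µM drug (ethanol) for 6 days with media and drug renewed on day 4. MTT for 2 h, formazan dissolved in DMSO, A540. Triplicate wells, 2-3 experiments; IC50 by nonlinear regression.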

[7] = system: T47D; assay: Growth inhibition of human T47D cells after 6 days by MTT assay; type: functional, cell-based; details: 144 h; method in brief: as §3
[8] = system: MDA-MB-231; assay: Growth inhibition of human MDA-MB-231 cells up to 10 uM after 6 days by MTT assay; type: functional, cell-based
[9] = system: LNCaP; assay: Growth inhibition of human LNCaP cells after 6 days by MTT assay; type: functional, cell-based; details: 144 h
Method in brief: (§4)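 LNCaP cells (1 × 10^4) on poly-L-lysine-coated wells, attached 36 h; PC-3 cells (1 × 10^4), uncoated, attached 24 h; both in RPMI 1640. Treated with a concentration range of drug for 6 days, medium changed every 3 days. MTT read-out at 540 nm; IC50 by nonlinear regression from at least two experiments.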

[10] = system: PC-3; assay: Growth inhibition of human PC3 cells after 6 days by MTT assay; type: functional, cell-based; details: PC-3, 144 h; method in brief: as §4
[11] = system: MCF7; assay: Induction of apoptosis in human MCF7 cells at 1 uM for 6 days by TUNEL assay; type: functional, cell-based
Method in brief: (§5)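 MCF-7 or T47D cells exposed to 1 µM compound for 6 days, then trypsinized, fixed in 1% paraformaldehyde and stored in 70% ethanol at -20 °C overnight. TdT/BrdUTP labeling (APO-BRDU TUNEL), fluorescein anti-BrdU plus PI/RNase stain; apoptotic cells counted by flow cytometry.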

[12] = system: T47D; assay: Induction of apoptosis in human T47D cells at 1 uM for 6 days by TUNEL assay; type: functional, cell-based; method in brief: as §5
[13] = target: T2, Retinoic acid receptor alpha (Homo sapiens, UniProt P10276); assay: Displacement of [11,12-3H]ARTA from RARalpha
T2 sequence (P10276 whole entry): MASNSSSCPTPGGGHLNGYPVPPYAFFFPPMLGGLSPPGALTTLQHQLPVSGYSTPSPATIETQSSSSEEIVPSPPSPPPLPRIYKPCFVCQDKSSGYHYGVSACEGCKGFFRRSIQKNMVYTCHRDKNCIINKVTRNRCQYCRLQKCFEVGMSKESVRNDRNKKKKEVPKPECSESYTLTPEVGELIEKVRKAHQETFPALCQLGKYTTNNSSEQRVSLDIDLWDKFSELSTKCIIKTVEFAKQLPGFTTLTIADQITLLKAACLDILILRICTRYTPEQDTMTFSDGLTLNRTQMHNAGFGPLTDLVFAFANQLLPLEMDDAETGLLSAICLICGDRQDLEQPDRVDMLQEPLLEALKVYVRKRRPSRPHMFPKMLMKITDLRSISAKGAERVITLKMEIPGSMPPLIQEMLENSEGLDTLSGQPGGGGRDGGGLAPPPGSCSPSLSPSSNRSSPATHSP
Method in brief: (§6)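 Recombinant S-Tag RARα, RARβ or RARγ fusion protein extracts (10-30 µg/mL total protein) in HEPES pH 7.9 binding buffer. Incubated with 1 nM [3H]all-trans-RA and 0-500 nM test compound for 3 h at 27 °C.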

[14] = target: T3, Retinoic acid receptor beta (Homo sapiens, UniProt P10826); assay: Displacement of [11,12-3H]ARTA from RARbeta; method in brief: as §6
T3 sequence (P10826 whole entry): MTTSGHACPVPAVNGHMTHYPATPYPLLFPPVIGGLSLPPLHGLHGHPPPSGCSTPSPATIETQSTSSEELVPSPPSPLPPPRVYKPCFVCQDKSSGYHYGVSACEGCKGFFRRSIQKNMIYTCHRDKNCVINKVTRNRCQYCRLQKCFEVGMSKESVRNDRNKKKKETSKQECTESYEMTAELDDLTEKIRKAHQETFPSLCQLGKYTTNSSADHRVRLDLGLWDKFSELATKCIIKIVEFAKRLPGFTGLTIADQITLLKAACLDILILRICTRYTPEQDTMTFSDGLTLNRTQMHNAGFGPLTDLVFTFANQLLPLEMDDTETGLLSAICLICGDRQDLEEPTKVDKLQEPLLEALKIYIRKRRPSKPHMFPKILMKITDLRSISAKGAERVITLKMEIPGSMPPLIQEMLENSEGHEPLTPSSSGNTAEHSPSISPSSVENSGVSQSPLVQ

[15] = Displacement of [11,12-3H]ARTA from RARgamma; design: species or system Homo sapiens
Method in brief: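 Recombinant S-Tag RARα, RARβ or RARγ fusion protein extracts (10-30 µg/mL total protein) in HEPES pH 7.9 binding buffer. Incubated with 1 nM [3H]all-trans-RA and 0-500 nM test compound for 3 h at 27 °C. Nonspecific binding measured with a 200-fold excess of unlabeled RA; IC50 from dose-response curves, at least two experiments.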

[16] = system: MDA-MB-231; assay: Growth inhibition of human MDA-MB-231 cells after 6 days by MTT assay; type: functional, cell-based; details: MDA-MB-231, 144 h

## CC1=C(/C=C/C(C)=C/C=C/C(C)=C/C(=O)n2ccnc2)C(C)(C)CCC1n1ccnc1 (racemic)
[1]
  Activity: Active
[2]
  IC50: 0.05 nM
  Ki: 62 nM
[3]
  IC50: 24.7 nM
[4]
  IC50: 10 nM
[5]
  IC50: 5.2 nM
[6]
  IC50: 130 nM
[7]
  IC50: 9 nM
[8]
  Activity: inactive
[9]
  IC50: 10000 nM
[10]
  IC50: 5800 nM
[11]
  Activity: Active
[12]
  Activity: Active

## CC1=C(/C=C/C(C)=C/C=C/C(C)=C\C(=O)n2ccnc2)C(C)(C)CCC1n1ccnc1 (racemic)
[2]
  IC50: 57.5 nM

## CC1=C(/C=C/C(C)=C/C=C/C(C)=C/C(=O)n2cncn2)C(C)(C)CCC1
[2]
  IC50: 51.7 nM
[13]
  IC50: 20 nM
[14]
  IC50: 90 nM
[15]
  IC50: 80 nM

## CC1=C(/C=C/C(C)=C/C=C/C(C)=C/C(=O)n2ccnc2)C(C)(C)CCC1
[2]
  IC50: 61.2 nM
[16]
  IC50: 7000 nM
[13]
  IC50: > 1000 nM
[14]
  IC50: 500 nM
[15]
  IC50: 500 nM

## CC1=C(/C=C/C(C)=C/C=C/C(C)=C\C(=O)O)C(C)(C)CCC1n1ccnc1 (racemic)
[2]
  IC50: 119 nM
  Ki: 4.12 nM
[13]
  IC50: 100 nM
[14]
  IC50: 175 nM
[15]
  IC50: 65 nM

## CC1=C(/C=C/C(C)=C/C=C/C(C)=C/C(=O)Nc2ccc(O)cc2)C(C)(C)CCC1n1ccnc1 (racemic)
[2]
  IC50: 43.7 nM
  Ki: 0.35 nM
[3]
  IC50: 56 nM
[4]
  IC50: 24 nM
[6]
  IC50: 610 nM
[7]
  IC50: 570 nM
[16]
  IC50: 6300 nM
[9]
  IC50: 9000 nM
[10]
  IC50: 1500 nM

## COC(=O)/C=C(C)/C=C/C=C(C)/C=C/C1=C(C)[C@H](n2ccnc2)CCC1(C)C (stereo in doubt; (-)-5)
[4]; t47d
  IC50: 6000 nM
[5]
  IC50: 680 nM

## CC1=C(/C=C/C(C)=C/C=C/C(C)=C/C(=O)Nc2ccc(O)cc2)C(C)(C)CCC1 [FENRETINIDE]
[2]
  IC50: 31800 nM
[6]
  IC50: 150 nM
[16]
  IC50: 7700 nM
[9]
  IC50: 7500 nM
[10]
  IC50: 3600 nM

## COC(=O)/C=C(C)/C=C/C=C(C)/C=C/C1=C(C)C(n2ccnc2)CCC1(C)C (racemic)
[2]
  IC50: 0.009 nM
  Ki: 46 nM
[3]
  IC50: 200 nM
[4]
  IC50: 215 nM
[5]
  IC50: 40 nM
[16]
  IC50: 7500 nM

## CC1=C(/C=C/C(C)=C/C=C/C(C)=C\C(=O)Nc2ccc(O)cc2)C(C)(C)CCC1n1ccnc1 (racemic)
[2]
  IC50: 76.7 nM
  Ki: 0.78 nM

## CC1=C(/C=C/C(C)=C/C=C/C(C)=C/C(=O)O)C(C)(C)CCC1n1cncn1 (racemic)
[2]
  IC50: 5.84 nM
[13]
  IC50: > 1000 nM
[14]
  IC50: 1000 nM
[15]
  IC50: 700 nM

## COC(=O)/C=C(C)/C=C/C=C(C)/C=C/C1=C(C)C(n2cnnc2)CCC1(C)C (racemic)
[2]
  IC50: 21.7 nM

## CC1=C(/C=C/C(C)=C/C=C/C(C)=C/C(=O)O)C(C)(C)CCC1n1cnnc1 (racemic)
[2]
  IC50: 46.7 nM
[13]
  IC50: 410 nM
[14]
  IC50: 250 nM
[15]
  IC50: 300 nM

## CC(=O)N1CCN(c2ccc(OCC3COC(Cn4ccnc4)(c4ccc(Cl)cc4Cl)O3)cc2)CC1 (stereo unspecified) [KETOCONAZOLE]
[2]
  IC50: 34000 nM

## COC(=O)/C=C(C)/C=C/C=C(C)/C=C/C1=C(C)C(n2cncn2)CCC1(C)C (racemic)
[2]
  IC50: 2 nM

## COC(=O)/C=C(C)/C=C/C=C(C)/C=C/C1=C(C)C(=N/O)/CCC1(C)C
[2]
  IC50: 23 nM

## COC(=O)/C=C(C)/C=C/C=C(C)/C=C/C1=C(C)[C@H](n2ccnc2)CCC1(C)C (stereo in doubt; (+)-5)
[4]
  IC50: 6000 nM
[5]
  IC50: 800 nM
